ChEMBL document CHEMBL1150130, “Activity-guided isolation of constituents of Renealmia nicolaioides with the potential to induce the phase II enzyme quinone reductase” (J Nat Prod, 2002)
≈ marks a conversion by molar mass, not a printed value.

Key:
[1] = Cytotoxicity against mouse Hepa-1c1c7 cells; format: cell-based
In short: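 Mouse Hepa 1c1c7 hepatoma cells were cultured and assessed in the same system as the QR induction assay. IC50 was taken as the concentration causing half-maximal inhibition of cell viability.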

[2] = Chemopreventive index, ratio of IC50 for mouse Hepa-1c1c7 cells to drug level required to double specific NADPH:quinone reductase activity in mouse Hepa-1c1c7 cells; format: functional
In short: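 Cultured mouse hepatoma Hepa 1c1c7 cells treated with extracts, fractions or pure isolates. QR induction was expressed as CD, the concentration that doubles QR specific activity. IC50 was the concentration giving half-maximal inhibition of cell viability in the same cells. Index computed as IC50/CD. Sulforaphane served as positive control.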

Plasmodium falciparum = test: Antiplasmodial activity against Plasmodium falciparum D6; format: functional, organism-based

| Structure (SMILES) | IC50 (Plasmodium falciparum) [µg/mL] | IC50 [1] [µg/mL] | Ratio [2] |
| --- | --- | --- | --- |
| COc1cc(O)c(C(=O)/C=C/c2ccccc2)c(OC)c1 [FLAVOKAWAIN B] | – | 7.2 (≈ 25.3 µM) | – |
| COc1cc(O)c2c(c1)O[C@H](c1ccccc1)CC2=O (racemic) [PINOSTROBIN] | – | > 100 | >111 |
| C[S+]([O-])CCCCN=C=S (stereo not drawn) [SULFORAPHANE] | – | 2.07 (≈ 11.7 µM) | 23.8 |

Continued, in another order:

| IC50 (Plasmodium falciparum) [µg/mL] | Structure (SMILES) | IC50 [1] [µg/mL] | Ratio [2] |
| --- | --- | --- | --- |
| < 5 | C/C1=C\CC[C@](C)(O)/C=C/[C@H](C(C)C)CC1 | – | – |
| < 5 | C=C1CC[C@@H](C(C)C)/C=C/[C@@](C)(O)CC[C@@H]1O | – | – |
| < 5 | CC(C)C1=CC[C@@]2(C)[C@H](O)CC[C@](C)(O)[C@@H]2C1 [OPLODIOL] | – | – |
